From PubChem
Sampled rows, rich in hits. Any-hit rate of the full collection: about 1.8%.
hiPSC survival: increases survival of single human iPS cells; hiPSC single-cell survival, ATPlite luminescence; 100% = ROCK inhibitor wells, 0% = DMSO; survival enhancement, % at 20 µM; 360,000 tested, 0.044% active; in the data active means survival enhancement above about 18%;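 further: cells exposed to compounds for 16 hours before the ATP read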
rRNA inh HTS: inhibits bacterial ribosomal RNA function over humanized ribosomes; E. coli WT GFP vs humanized-ribosome RFP mutants, fluorescence, 24 h; active compounds read low; DMSO median 0, no signal -100; GFP signal change (wild-type ribosome), % (concentration not given with the values); 350,000 tested, 1.6% active; AID 720706;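 active means significant combined selectivity score with lowered wild-type GFP, culture density cut under 30%, mutant RFP and density less affected; inactive means any of these conditions unmet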
Cneo AK release: Cryptococcus neoformans lysis via adenylate kinase release; 360,000 tested, 0.2% active; lysis activity, % at 15 µM; C. neoformans lysis, adenylate kinase release luminescence, 4 h; normalised: neutral wells 0, clomiphene wells 100;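 active means mean lysis activity across replicates of at least 80%, whatever share of replicates individually reach that level; inactive means mean lysis activity below 80%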
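Material – log-phase Cryptococcus neoformans yeast cells · Input – 5 × 10^6 yeast cells/mL · Medium – fresh YPD growth medium · Doses – single compound concentration per well · Timing – static 4 h at 37 °C with compound, 1 h detection · Detection – adenylate kinase release luminescence · Read-out – signal increase indicating cell lysis · Control set – Clomiphene as positive lysis control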
MT1-MMP act inh: blocks activation of human MT1-MMP | HT1080 RFP-PRO-GFP cells, GFP/RFP ratio fluorescence, overnight; percent of plate control window, DMSO zero | 360,000 tested, 0.061% active | GFP/RFP ratio change, % at 20 µM;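 active means GFP/RFP ratio change of at least 30% with cell ATP level not reduced by more than half and red fluorescence within 50% of control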
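Assay system: HT1080 RFP-PRO-GFP cells. Benchmarks: DMSO vehicle wells and RFP-L50D-GFP reporter cell wells. Times: overnight cell settling, then overnight compound exposure, 37 °C, 5% CO2. Compound: 20 µM single dose, 1% DMSO. Read-out basis: GFP/RFP fluorescence ratio.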
SKN-1 inh: blocks SKN-1 activity in C. elegans; C. elegans VP596 Pgst-4::GFP/RFP ratio, acrylamide-induced, 24 h; inhibition, % at 21.8 µM; 360,000 tested, 0.49% active; AID 624304;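 active means interference check ratio from 0.5 to 1.5 plus GFP to RFP signal ratio inhibition reaching or exceeding a fixed threshold, cut at about 30% in these data, passing the limit was not always enough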
DAGLB inhibitor: blocks human DAGLB lipase activity. HEK293T DAGLB membrane lysate, EnzChek fluorogenic substrate. AID 504411. Q8NCG7. 340,000 tested, 0.059% active. inhibition, % at 5.17 µM; in the data active means inhibition above about 34%;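 further: 0% = enzyme with vehicle and 100% = wells lacking enzyme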
Target sequence (Q8NCG7 whole entry, looked up): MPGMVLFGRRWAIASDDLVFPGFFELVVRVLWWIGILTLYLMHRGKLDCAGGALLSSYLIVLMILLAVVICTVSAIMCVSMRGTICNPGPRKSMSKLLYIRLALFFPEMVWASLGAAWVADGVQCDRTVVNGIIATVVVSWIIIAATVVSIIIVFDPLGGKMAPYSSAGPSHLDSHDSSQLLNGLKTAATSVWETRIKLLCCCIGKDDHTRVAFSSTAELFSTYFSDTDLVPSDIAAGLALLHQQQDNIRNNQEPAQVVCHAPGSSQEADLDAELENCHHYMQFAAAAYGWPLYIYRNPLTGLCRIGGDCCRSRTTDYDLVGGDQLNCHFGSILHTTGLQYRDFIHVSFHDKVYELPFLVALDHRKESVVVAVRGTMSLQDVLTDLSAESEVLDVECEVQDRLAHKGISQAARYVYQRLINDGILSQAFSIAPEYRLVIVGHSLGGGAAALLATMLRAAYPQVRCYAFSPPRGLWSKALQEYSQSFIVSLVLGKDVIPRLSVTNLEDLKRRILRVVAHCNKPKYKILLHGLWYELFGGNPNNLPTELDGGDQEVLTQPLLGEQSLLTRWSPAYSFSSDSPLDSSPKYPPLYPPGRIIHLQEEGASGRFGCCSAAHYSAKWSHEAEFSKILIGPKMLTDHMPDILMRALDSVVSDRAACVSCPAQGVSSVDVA
HepG2 tox: cytotoxic compounds in HepG2 cells | shares compounds with rRNA inh HTS | activity change, negative = cytotoxicity, unspecified at 26 µM | 30 tested, under 10 active | HepG2 viability, ATP luminescence, 72 h;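 active means compounds whose fitted half-maximal signal-loss concentration is at most twice their highest valid dose; inconclusive means flat curve with 30 to 70% signal loss, or poor fit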
AID977621: wild-type E. coli growth inhibition versus H69 humanized strain – H69 mutant RFP, wild-type GFP, cherry-pick, dose response. shares compounds with rRNA inh HTS. fluorescence, 24 h. activity change, negative = inhibition at 50 µM. 1,900 tested, under 10 active;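 active means Wild-type ribosome reporter drop at least double the humanized mutant ribosome reporter drop, growth loss under a set limit; inconclusive means no clear call, values can overlap the other calls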;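 further: wild-type GFP and H69 mutant RFP strains grown together 50/50 in each well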
AID977628: E. coli growth inhibition, wild-type GFP versus h24 humanized RFP strain, dose response, h24 mutant RFP vs wild-type GFP, cherry-pick; activity change, negative = inhibition at 50 µM; E. coli WT GFP strain growth, fluorescence, 24 h; 1,900 tested, under 10 active; shares compounds with rRNA inh HTS;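 active means compound lowering the normal-ribosome reporter at least twice as much as the humanized-ribosome reporter, growth loss under a set limit; inconclusive means no clear call, values can overlap the other calls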;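 further: wild-type GFP and h24 humanized RFP strains co-cultured 1 to 1 per well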
* = called active by the depositor; ? = inconclusive; . = no result given; ! = a repeat was not active.

SMILES	hiPSC survival	rRNA inh HTS	Cneo AK release	MT1-MMP act inh	SKN-1 inh	DAGLB inhibitor	AID977621	AID977628	others
O=C(Nc1ccc(C(=O)N2CCOCC2)cc1)C1CCCC1	-3	-4.4*	0	-1	2	-5	3.4	8.3
COc1ccc(NC(=O)Nc2ccc3c(c2)CC(=O)N([C@@H](C)CO)C[C@@H](C)[C@H](CN(C)S(=O)(=O)c2ccc(F)cc2)O3)cc1	.	1	-2	.	.	.	.	.
Cc1ccccc1NCc1ccc([N+](=O)[O-])s1	1	-34*	3	4	8	1	.	-6.7
CCN(CC)CCN(C(=O)c1ccc(S(=O)(=O)N2CCCC2)cc1)c1nc2cc(C)cc(C)c2s1	0	10	-2	-5	7	1	.	.
CCCC#Cc1cnc2c(c1)C(=O)N([C@@H](C)CO)C[C@H](C)[C@H](CN(C)Cc1ccncc1)O2	.	3	6	.	.	.	.	.
O=C(N/N=C/c1ccco1)c1cc(-c2ccc(Br)s2)[nH]n1	0	0	.	-2	-3	-2	.	.
Cc1ccccc1S(=O)(=O)N1[C@H](C#N)[C@@H](c2ccccc2-c2cccc(F)c2)[C@@H]1CO	.	-24	.	.	.	.	.	.
Nc1ccc(/C=C/C(=O)c2cccs2)cc1	-6	-13	.	-7	19	-8	.	.
COc1cccc(CC(=O)OC(C)C(=O)NCc2ccc3c(c2)OCO3)c1 (stereo not drawn)	0	-31*	.	6	2	0	?	?
C[C@@H](NC(=O)N(C)C[C@H]1OCc2ccccc2-c2c(n(C)c3ccccc23)C(=O)N([C@@H](C)CO)C[C@@H]1C)c1ccccc1	.	-12	0	.	.	.	.	.
Cc1ccc(S(=O)(=O)Nc2ccc3c(c2)CC(=O)N([C@H](C)CO)C[C@@H](C)[C@H](CN(C)C(=O)Nc2ccc(C(F)(F)F)cc2)O3)cc1	.	0	-12	.	.	.	.	.
O=C(COC(=O)C1CC1)Nc1nc(-c2ccc(F)c(F)c2)cs1	1	-24*	0	2	2	-3	-6.5	.
O=C(C[C@H]1CC[C@H]2[C@@H](COC[C@H](O)CN2CC2CCCC2)O1)NCC1CC1	.	1	.	.	.	.	.	.
CN(C)CCCN(C(=O)COc1ccc(Cl)cc1)c1nc2ccc(F)cc2s1	-1	-23*	5	-4	-17	0	-6.3	-4.4
O=[N+]([O-])c1ccccc1CN1CCN(S(=O)(=O)c2ccccc2)CC1	0	-25*	.	2	4	-5	?	?
O=C(Nc1nc(-c2ccc3ccccc3c2)cs1)C1CCN(S(=O)(=O)c2cccs2)CC1	-1	-15*	.	-18	12	-3	-3.7	-1.9
Cn1cnc([N+](=O)[O-])c1Oc1ccccc1	-2	-37*	.	5	-4	-1	2.5	-2.1
C[C@H]1CN([C@@H](C)CO)C(=O)c2cc(-c3cncnc3)cnc2O[C@@H]1CN(C)C(=O)Cc1ccccn1	.	4	-1	.	.	.	.	.
COc1cc[n+]([O-])cc1[N+](=O)[O-]	-2	1.2*	0	3	17	-4	-14	-6.7
CS(=O)(=O)c1ccc(Cl)c(NC(=O)COC(=O)c2c(Cl)cccc2Cl)c1	1	-26*	-3	1	6	-2	-5.1	-7.1
CC(C)OC(=O)c1sc2nc(-c3ccccc3)ccc2c1N	-3	-26*	-4	-3	4	-8	0.58	?
Cc1ccc(CC2C(=O)N(c3cc(Cl)ccn3)C(=O)C2C)cc1 (stereo not drawn)	0	-20*	.	5	-7	-3	-20	?
CN(C)CCCN(C(=O)CCOc1ccccc1)c1nc2c(F)cccc2s1	-1	-14*	.	-4	1	3	-8.5	?
N[C@H]1CC[C@H](CCn2cc(-c3ccccn3)nn2)O[C@@H]1CO	.	2	-5	.	.	.	.	.
COc1cc(C(=O)NCCc2c[nH]c3ccccc23)ccc1OCc1c(C)noc1C	2	-38*	-1	10	4	0	-13	?
SMILES	hiPSC survival	rRNA inh HTS	Cneo AK release	MT1-MMP act inh	SKN-1 inh	DAGLB inhibitor	AID977621	AID977628	others
O=C(CSc1nc2ccccc2s1)NCc1ccc2c(c1)OCO2	-1	.	.	1	-6	-1	.	.
C(=C\c1ccc(C2[C@H]3CNC[C@@H]2N3Cc2nccs2)cc1)/c1ccccc1 (stereo partly drawn)	.	-21*!	.	.	.	.	.	?
CC(=O)Nc1ccc(OCc2nnc(-c3ccccc3)o2)cc1	-1	-23*	-8	6	0	1	?	-17
O=C(NNc1c2ccccc2nc2ccccc12)c1ccccc1Cl	0	-25	-1	9	-3	21	.	.
CC(C)NC(=O)N(C)C[C@@H]1Oc2c(N)cccc2C(=O)N(C)C[C@@H]1C	.	4	.	.	.	.	.	.
O=C(CN1CCCCC1)Nc1ccccc1-c1ccccc1	1	-15*	1	0	-3	-5	-2.8	.
CC(CCc1ccccc1)NC(=O)CNC(=O)COc1ccccc1 (stereo not drawn)	-1	-14*	.	-2	-6	1	-15	.
COc1cc(C2NCC(c3ccc(Cl)cc3Cl)c3c2[nH]c2ccccc32)cc(OC)c1OC (stereo not drawn)	-1	0	19	-16	13	-1	.	.
COC(=O)c1ccccc1NC(=O)COC(=O)c1ccccc1N=Nc1ccc(N(C)C)cc1	-3	.	.	11	11	17	.	.
CCOCCCNC(=O)C(c1ccc(C)cc1)N(Cc1cccs1)C(=O)c1ccccn1 (stereo not drawn)	0	-4	.	0	-2	-1	.	.
COc1ccc(NC(=O)N[C@@H]2CC[C@@H](CCNS(=O)(=O)c3ccccc3F)O[C@@H]2CO)cc1	.	0	-4	.	.	.	.	.
COCC(=O)Nc1ccc2c(c1)OC[C@@H](C)N(Cc1cncnc1)C[C@H](C)[C@H](OC)CN(C)C2=O	.	1	.	.	.	.	.	.
CCOC(=O)c1c(NC(=O)Cc2cccs2)sc(C)c1C	2	-34*	0	-5	16	-13	.	.	HepG2 tox=11
CO[C@H]1CN(C)C(=O)c2cc(NC(=O)c3cccc(F)c3)ccc2OC[C@H](C)N(C(C)=O)C[C@@H]1C	.	0	.	.	.	.	.	.
O=C(Cc1ccccn1)N1CC(=O)N2[C@H](CO)[C@@H](c3ccc(C#CC4CCCCC4)cc3)[C@@H]2C1	.	-12	.	.	.	.	.	.
COc1cc2ccccc2cc1C(=O)NCC(c1cccs1)N(C)C (stereo not drawn)	-1	-24*	.	-5	-9	-3	?	-3.9
CSc1ccccc1C(=O)NCCc1ccc(S(=O)(=O)N2CCCCC2)cc1	-1	-21*	0	1	8	-1	.	-13
